ChEMBL document CHEMBL1133353, “Structural analogues of some highly active non-competitive AMPA antagonists” (Bioorg Med Chem Lett, 2000)
Each block holds one molecule with its values, some of them ahead of it.

Key:
Mus musculus [1] = test: No behavioral change was observed after the intraperitoneal administration of compound in mice; format: functional
Gallus gallus [2] = species: Gallus gallus; test: Compound was examined in vitro for inhibition of AMPA (5 uM) evoked spreading depression in isolated retina prepared from young chicken; format: functional
Summary of the method: (§1)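 Each compound was first screened at 20 µM in 6 retina preparations. Below 40% inhibition was recorded as IC50 >20 µM, and 40–60% as ~20 µM. Above 60%, IC50 was determined from 3–5 concentrations with 6 retinas per concentration.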

Mus musculus [3] = test: Muscle relaxant activity of compound, administered intraperitoneally in mice was evaluated using inclined screen test; format: functional; details: ip
Summary of the method: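 Inclined screen test for muscle relaxation in mice, with compound given ip 30 min before testing; 10 mice per dose at 3–4 doses. ED50 was derived by the Litchfield–Wilcoxon method.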

Mus musculus [4] = test: Anticonvulsant activity of compound, administered perorally in mice was evaluated using maximal electroshock seizure model; format: functional; details: po
Summary of the method: (§2)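 Mice were dosed orally 60 min before maximal electroshock, using 10 mice per dose at 3–4 doses. ED50 was calculated by the Litchfield–Wilcoxon method.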

Mus musculus [5] = test: No behavioral change was observed after the peroral administration of compound in mice; format: functional
Mus musculus [6] = test: Decrease of spontaneous motor activity, ataxy, mild muscle relaxation was observed after the intraperitoneal administration of compound in mice; format: functional
Mus musculus [7] = test: Decrease of spontaneous motor activity, ataxy, mild muscle relaxation was observed after the peroral administration of compound in mice; format: functional
Mus musculus [8] = test: Increase of spontaneous motor activity, ataxy, stereotypia, licking, muscle rigidity was observed after the intraperitoneal administration of compound in mice; format: functional
Mus musculus [9] = test: Increase of spontaneous motor activity, ataxy, stereotypia, licking, muscle rigidity was observed after the peroral administration of compound in mice; format: functional
Mus musculus [10] = test: Anticonvulsant activity of compound, administered perorally in mice was evaluated using maximal electroshock seizure model; values ranges from (40.5-54.7); format: functional; details: po; summary of the method: as §2
Rattus norvegicus [11] = species: Rattus norvegicus; test: (§3) Compound was tested for inhibition of whole cell current induced […]; format: functional
Summary of the method: (§4)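 Patch-clamp whole-cell currents evoked by 5 µM AMPA; inhibition reported as IC50 or as percent inhibition at 5 µM compound.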

Mus musculus [12] = test: Loss of righting reflex was observed after the intraperitoneal administration of compound in mice; format: functional
Mus musculus [13] = test: Loss of righting reflex was observed after the peroral administration of compound in mice; format: functional
Mus musculus [14] = test: Anticonvulsant activity of compound, administered perorally in mice was evaluated using maximal metrazole seizure model; format: functional; details: po
Summary of the method: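 Oral dosing in mice 60 min before 130 mg/kg metrazole ip, with lethality as the endpoint; 10 mice per dose at 3–4 doses. ED50 was obtained by the Litchfield–Wilcoxon method.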

Gallus gallus [15] = species: Gallus gallus; test: Compound was examined in vitro for inhibition of kainate (5 uM) evoked spreading depression in isolated retina prepared from young chicken; format: functional; summary of the method: as §1
Mus musculus [16] = test: Adynamia was observed after the intraperitoneal administration of compound in mice; format: functional
Mus musculus [17] = test: Adynamia was observed after the peroral administration of compound in mice; format: functional
Rattus norvegicus [18] = species: Rattus norvegicus; test: as §3; format: functional, cell-based; summary of the method: as §4

SMILES: CC1CN(C(=O)C2CC2)N=C(c2ccc(N)cc2)c2cc3c(cc21)OCO3 (stereo not drawn)
- Dose (Mus musculus [1]): 100 mg/kg
- IC50 (Gallus gallus [2]): > 20 µM
- ED50 (Mus musculus [3]): > 200 mg/kg
- ED50 (Mus musculus [4]): > 100 mg/kg
- Dose (Mus musculus [5]): 200 mg/kg

- IC50 (Gallus gallus [2]): > 20 µM
SMILES: CC1CN(c2ccccn2)N=C(c2ccc(N)cc2)c2cc3c(cc21)OCO3 (stereo not drawn)
- Dose (Mus musculus [6]): 100 mg/kg
- ED50 (Mus musculus [3]): > 200 mg/kg
- ED50 (Mus musculus [4]): > 100 mg/kg
- Dose (Mus musculus [7]): 200 mg/kg

SMILES: CCCCC(=O)N1CC(C)c2cc3c(cc2C(c2ccc(N)cc2)=N1)OCO3 (stereo not drawn)
- Dose (Mus musculus [1]): 100 mg/kg
- IC50 (Gallus gallus [2]): > 20 µM
- ED50 (Mus musculus [3]): > 200 mg/kg
- ED50 (Mus musculus [4]): > 100 mg/kg
- Dose (Mus musculus [5]): 200 mg/kg

SMILES: CC1CNN=C(c2ccc(N)cc2)c2cc3c(cc21)OCO3 (stereo not drawn)
- Dose (Mus musculus [8]): 100 mg/kg
- ED50 (Mus musculus [3]): 100 mg/kg
- Dose (Mus musculus [9]): 200 mg/kg
- ED50 (Mus musculus [10]): 47.1 mg/kg

SMILES: CNC(=O)N1CC(C)c2cc3c(cc2C(c2ccc(N)cc2)=N1)OCO3 (stereo not drawn)
- IC50 (Gallus gallus [2]): 15.6 µM
- Inhibition (Rattus norvegicus [11]): 52.7%
- Dose (Mus musculus [12]): 100 mg/kg
- ED50 (Mus musculus [3]): 55.9 mg/kg
- Dose (Mus musculus [13]): 200 mg/kg
- ED50 (Mus musculus [4]): 48.8 mg/kg
- ED50 (Mus musculus [14]): 67.6 mg/kg
- IC50 (Gallus gallus [15]): 20 µM

SMILES: CC(=O)N1CC(C)c2cc3c(cc2C(c2ccc(N)cc2)=N1)OCO3 (stereo not drawn)
- IC50 (Gallus gallus [2]): 20 µM
- Inhibition (Rattus norvegicus [11]): 54%
- ED50 (Mus musculus [3]): 95.3 mg/kg
- Dose (Mus musculus [16]): 100 mg/kg
- ED50 (Mus musculus [4]): 69.3 mg/kg
- ED50 (Mus musculus [14]): 135 mg/kg
- Dose (Mus musculus [17]): 200 mg/kg
- IC50 (Gallus gallus [15]): 3.4 µM

SMILES: CC1=NN=C(c2ccc(N)cc2)c2cc3c(cc2C1)OCO3 [GYKI-52466]
- IC50 (Gallus gallus [2]): 6.3 µM
- Dose (Mus musculus [12]): 100 mg/kg
- Dose (Mus musculus [13]): 200 mg/kg
- ED50 (Mus musculus [4]): 37.4 mg/kg
- ED50 (Mus musculus [14]): 120 mg/kg
- IC50 (Rattus norvegicus [18]): 9.9 µM
- IC50 (Gallus gallus [15]): 9.5 µM

SMILES: CC(=O)N1N=C(c2ccc(N)cc2)c2cc3c(cc2C[C@H]1C)OCO3 [TALAMPANEL]
- IC50 (Gallus gallus [2]): 1.7 µM
- Dose (Mus musculus [12]): 100 mg/kg
- Dose (Mus musculus [13]): 200 mg/kg
- ED50 (Mus musculus [4]): 8.6 mg/kg
- IC50 (Rattus norvegicus [18]): 2.5 µM
- IC50 (Gallus gallus [15]): 2.6 µM
